Experimental data: ChEMBL document CHEMBL3612038, “N-Alkyl/aryl-4-(3-substituted-3-phenylpropyl)piperazine-1-carbothioamide as dual-action vaginal microbicides with reverse transcriptase inhibition” (Eur J Med Chem, 2015)
Values after ≈ are worked out from the molar mass of the structure shown.

Columns and labels:
[1] = Tmax in New-Zealand rabbit at 33 mg/kg dosed through vaginal administration by LC-MS/MS method; type: ADME, organism-based, Oryctolagus cuniculus; conditions: in vivo
How it was run: (§1)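 Female New Zealand rabbits received a single vaginal dose of 33 mg/kg. Drug in plasma was quantified by LC-MS/MS on a C18 column with phenacetin as internal standard. For each plasma sample (50 µL), 200 µL of internal-standard solution (200 ng/mL phenacetin in acetonitrile) was added. Samples were mixed, centrifuged at 13,000 rpm for 20 min, and the supernatant injected. The method was validated to FDA bioanalytical criteria.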

[2] = system: Sporothrix schenckii; assay: Antifungal activity against Sporothrix schenckii incubated for 48 hrs by broth micro-dilution method; type: functional
How it was run: (§2)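 Broth microdilution per NCCLS guidelines in RPMI 1640 buffered with MOPS; starting inoculum 1–5 × 10^3 CFU/mL; plates incubated at 35 °C, MIC read after 48 h.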

[3] = Terminal half life in New-Zealand rabbit at 33 mg/kg dosed through vaginal administration by LC-MS/MS method; type: ADME, organism-based, Oryctolagus cuniculus; conditions: in vivo, read-out: beta t1/2 (converted); how it was run: as §1
[4] = system: Trichomonas vaginalis; assay: Resistance index, ratio of MIC for MTZ-resistant Trichomonas vaginalis to MIC for MTZ-susceptible Trichomonas vaginalis; type: functional
[5] = system: Trichomonas vaginalis; assay: Anti-trichomonas activity against MTZ-susceptible Trichomonas vaginalis incubated for 3 to 48 hrs by trypan blue exclusion assay; type: functional
How it was run: (§3)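 Trichomonas vaginalis trophozoites (5 × 10^4/L as printed) in TYM medium; DMSO stocks (100.0 mg/mL) serially diluted in TYM to 0.1 mg/mL, DMSO/TYM vehicle controls. Anaerobic incubation at 37 °C; viability checked 3–48 h by microscopy (200×) with trypan blue exclusion. MIC = lowest concentration killing all cells within 48 h.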

[6] = system: HeLa; assay: Cytotoxicity against human HeLa cells assessed as reduction in cell viability at 200 ug/ml incubated for 24 hrs by MTT assay; type: cell-based
How it was run: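 HeLa cells seeded at 5 × 10^4 per well, exposed 24 h to compound dilutions in culture medium or vehicle control; MTT (5 mg/mL in pH 7.4 buffer) added, formazan dissolved in DMSO, absorbance read at 540 nm.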

[7] = AUC (0 to infinity) in New-Zealand rabbit at 33 mg/kg dosed through vaginal administration by LC-MS/MS method; type: ADME, organism-based, Oryctolagus cuniculus; design: dose 33 mg/kg, time infinity; conditions: in vivo; how it was run: as §1
[8] = system: Candida parapsilosis; assay: Antifungal activity against Candida parapsilosis ATCC 22019 incubated for 48 hrs by broth micro-dilution method; type: functional; conditions: Lodderomyces parapsilosis, ATCC 22019, 48 h; how it was run: as §2
[9] = Spermicidal activity in liquefied human semen assessed as reduction in motile spermatozoa incubated at 37 degC for 30 mins; type: functional, Sperm; conditions: for minimal effective concentration: Homo sapiens, Sperm, Semen, 0.5 h, read-out: MEC
How it was run: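 Compounds dissolved in minimal DMSO, diluted with 0.85% saline to 1.0% test solution; liquefied human semen mixed 1:5 with test solution, vortexed 10 s; motile sperm scored by phase-contrast microscopy over 60 s in five fields. MEC = lowest concentration immobilizing 100% of sperm, still immotile after dilution with nutrient medium.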

[10] = system: Trichophyton mentagrophytes; assay: Antifungal activity against Trichophyton mentagrophytes incubated for 48 hrs by broth micro-dilution method; type: functional; how it was run: as §2
[11] = system: Trichomonas vaginalis; assay: Anti-trichomonas activity against MTZ-resistant Trichomonas vaginalis incubated for 3 to 48 hrs by trypan blue exclusion assay; type: functional; how it was run: as §3
[12] = system: Cryptococcus neoformans; assay: Antifungal activity against Cryptococcus neoformans incubated for 48 hrs by broth micro-dilution method; type: functional; how it was run: as §2
[13] = system: Aspergillus fumigatus; assay: Antifungal activity against Aspergillus fumigatus incubated for 48 hrs by broth micro-dilution method; type: functional; how it was run: as §2
[14] = Cmax in New-Zealand rabbit at 33 mg/kg dosed through vaginal administration by LC-MS/MS method; type: ADME, organism-based, Oryctolagus cuniculus; design: dose 33 mg/kg; conditions: in vivo; how it was run: as §1
[15] = Stability in simulated vaginal fluid at pH 4.2 at 200 ng/ml by LC-MS/MS method; conditions: buffer
[16] = system: Candida albicans; assay: Antifungal activity against Candida albicans incubated for 48 hrs by broth micro-dilution method; type: functional; how it was run: as §2
[17] = target: Human immunodeficiency virus type 1 reverse transcriptase (Human immunodeficiency virus 1) (UniProt Q72547); assay: Inhibition of HIV1 reverse transcriptase at 100 ug/ml incubated for 1 hr by ELISA method
How it was run: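 Non-radioactive colorimetric ELISA: template/primer with dNTPs plus HIV-1 RT in lysis buffer ± compound (100 µg/mL), 1 h at 37 °C; RT-free buffer as negative control, nevirapine as positive control. Product captured on streptavidin plate 1 h at 37 °C, detected with anti-DIG-POD and ABTS, OD 405 nm.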

[18] = system: Oryctolagus cuniculus; assay: Drug level in plasma of New-Zealand rabbit at 33 mg/kg dosed through vaginal administration by LC-MS/MS method; type: ADME, organism-based; conditions: in vivo, other; how it was run: as §1
[19] = Effect on Lactobacillus jensenii ATCC 25258 62G assessed as effect on microbial proliferation at 200 ug/ml incubated for 24 hrs
How it was run: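 L. jensenii ATCC 25258 (strain 62G) in 6% Rogosa SL broth with 0.132% acetic acid; serial compound dilutions or vehicle in triplicate, ~1000 CFU per well, 24 h at 37 °C, humidified 5% CO2; growth read as OD610, expressed relative to control = 100.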

[20] = system: Oryctolagus cuniculus; assay: Apparent […] volume of distribution in New-Zealand rabbit at 33 mg/kg dosed through vaginal administration by LC-MS/MS method; type: ADME, organism-based; conditions: in vivo; how it was run: as §1

Structure (SMILES)	Tmax [1] [h]	MIC [2] [µM]	half-life [3] [h]	MIC [5] [µM]	AUC(0-inf) [7] [ng·h/mL]	MIC [8] [µM]	MEC [9] [%]	minimal effective concentration [9] [µM]	MIC [10] [µM]	MIC [11] [µM]	MIC [12] [µM]	MIC [13] [µM]	Cmax [14] [ng/mL]	Stability [15] [h]	MIC [16] [µM]	Drug uptake [18]	further results
CCCCNC(=S)N1CCN(CCC(=O)c2ccccc2)CC1	0.75	> 81.2	4.67	46.7 (≈ 15.6 µg/mL)	14.7	> 81.2	0.01	300	9.34 (≈ 3.11 µg/mL)	188 (≈ 62.6 µg/mL)	9.34 (≈ 3.11 µg/mL)	> 81.2	4.43	> 1	74.8 (≈ 24.9 µg/mL)	Not Active	Ratio [4]: 4; Activity [6]: Non-toxic; inhibition [17]: 72.3%; Activity [19]: Non-toxic
CCCCCCCCCc1ccc(OCCOCCOCCOCCOCCOCCOCCOCCOCCO)cc1 [NONOXYNOL 9]	1	> 81.2	1.59	81.2 (≈ 50.1 µg/mL)	12.9	> 81.2	0.05	810	> 81.2	122 (≈ 75.1 µg/mL)	> 81.2	> 81.2	3.66	> 1	> 81.2	Not Active	Vd/F [20]: 7931.32 L/kg
